From ChEMBL document CHEMBL4270576, “Discovery of a benzenesulfonamide-based dual inhibitor of microsomal prostaglandin E2 synthase-1 and 5-lipoxygenase that favorably modulates lipid mediator biosynthesis in inflammation” (Eur J Med Chem, 2018) come the findings set out here.

Molecules are shown by their SMILES. Calls of active or inactive are those of the source. No cut-off for these calls is given here.

What is called IC50 is the concentration at which inhibition is half-maximal.

In data set [1] the target is T1, Polyunsaturated fatty acid 5-lipoxygenase (Homo sapiens) (UniProt P09917).
T1 sequence (whole entry): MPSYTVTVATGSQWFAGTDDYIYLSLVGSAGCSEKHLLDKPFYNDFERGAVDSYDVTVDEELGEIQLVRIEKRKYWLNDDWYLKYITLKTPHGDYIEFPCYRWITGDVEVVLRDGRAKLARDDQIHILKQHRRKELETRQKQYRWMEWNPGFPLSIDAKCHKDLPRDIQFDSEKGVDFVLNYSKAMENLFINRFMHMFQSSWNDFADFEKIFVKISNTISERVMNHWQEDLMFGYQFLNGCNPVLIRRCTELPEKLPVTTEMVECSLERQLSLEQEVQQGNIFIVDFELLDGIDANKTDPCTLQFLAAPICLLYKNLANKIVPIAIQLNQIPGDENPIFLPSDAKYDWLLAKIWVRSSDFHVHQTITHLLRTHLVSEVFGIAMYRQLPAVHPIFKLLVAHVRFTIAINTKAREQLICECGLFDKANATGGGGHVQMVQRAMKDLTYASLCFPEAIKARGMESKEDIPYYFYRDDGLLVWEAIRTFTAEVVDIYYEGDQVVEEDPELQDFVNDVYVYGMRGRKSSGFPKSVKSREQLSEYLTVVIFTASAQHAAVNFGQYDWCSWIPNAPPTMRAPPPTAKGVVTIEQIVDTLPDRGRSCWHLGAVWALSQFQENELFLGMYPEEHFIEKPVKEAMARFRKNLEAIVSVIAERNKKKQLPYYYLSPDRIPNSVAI
Briefly: Ratio of IC50 for recombinant human 5-LO to IC50 for 5-LO in human neutrophils.

Data set [2] concerns the target T2, Polyunsaturated fatty acid lipoxygenase ALOX15 (Homo sapiens) (UniProt P16050).
T2 sequence (whole entry): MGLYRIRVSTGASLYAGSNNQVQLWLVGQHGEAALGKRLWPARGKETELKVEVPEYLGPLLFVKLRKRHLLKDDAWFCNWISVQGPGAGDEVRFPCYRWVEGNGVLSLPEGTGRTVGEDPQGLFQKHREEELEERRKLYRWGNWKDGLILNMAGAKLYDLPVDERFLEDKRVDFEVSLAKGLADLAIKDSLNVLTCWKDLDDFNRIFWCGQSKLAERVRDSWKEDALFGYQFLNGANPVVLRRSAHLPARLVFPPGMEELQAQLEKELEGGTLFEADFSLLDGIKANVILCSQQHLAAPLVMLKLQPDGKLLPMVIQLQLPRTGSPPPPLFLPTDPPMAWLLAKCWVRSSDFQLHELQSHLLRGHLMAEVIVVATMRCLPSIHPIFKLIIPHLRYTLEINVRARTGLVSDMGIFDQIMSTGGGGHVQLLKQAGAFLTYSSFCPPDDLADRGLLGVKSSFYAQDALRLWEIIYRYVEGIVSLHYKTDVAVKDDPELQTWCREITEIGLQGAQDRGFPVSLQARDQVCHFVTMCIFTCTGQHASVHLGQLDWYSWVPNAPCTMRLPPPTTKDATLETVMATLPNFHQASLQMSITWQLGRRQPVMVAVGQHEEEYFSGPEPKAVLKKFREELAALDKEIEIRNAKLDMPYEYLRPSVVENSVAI
Briefly: Modulation of 15-LO-mediated 15-HETE level in human M2 macrophages derived from IL4-polarized human monocyte derived macrophages at 3 uM preincubated for 15 mins followed by Escherichia coli (O6:K2:H1) challenge for 90 mins by LC-MS/MS analysis. The method in brief:
(§1)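 Monocytes differentiated 6 days with M-CSF (20 ng/ml), then polarized 48 h with IL-4 20 ng/ml (M2). Cells (2 × 10^6) in PBS/1 mM CaCl2 pre-incubated 15 min at 37 °C with 3 µM compound or 0.1% DMSO, then challenged with E. coli O6:K2:H1 (1:50) for 90 min. Lipid mediators extracted by SPE with deuterated internal standards and quantified by UPLC-MS/MS as % of vehicle.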

A further data set concerns Neutrophil. Briefly: Cytotoxicity against human neutrophils at 10 uM. Format: cell-based.
The target in another data set is T3, Prostaglandin E synthase (Homo sapiens, UniProt O14684).
T3 sequence (O14684 whole entry): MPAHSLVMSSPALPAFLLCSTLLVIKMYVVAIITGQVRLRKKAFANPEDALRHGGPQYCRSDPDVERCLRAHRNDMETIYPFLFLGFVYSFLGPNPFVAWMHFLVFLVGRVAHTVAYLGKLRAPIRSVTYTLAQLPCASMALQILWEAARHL
Briefly: Inhibition of mPGES-1 isolated from microsomes of interleukin-1 beta-stimulated human A549 cells using PGH2 as substrate preincubated for 15 mins followed by substrate addition measured after 1 min by RP-HPLC analysis. The method in brief: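 Microsomes from A549 cells treated with IL-1β (1 ng/ml, 72 h), diluted in 0.1 M potassium phosphate pH 7.4 with 2.5 mM glutathione. Pre-incubated 15 min with compound or DMSO, then 20 µM PGH2 (final) for 1 min at 4 °C. IC50 from 4-5 concentrations.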

For data set [3], the target named is T1, Polyunsaturated fatty acid 5-lipoxygenase (Homo sapiens). Kind of data set: Inhibition of nuclear localization of 5-LO (unknown origin) expressed in HEK293 cells at 10 uM preincubated for 10 mins followed by Ca2+ ionophore A23187 stimulation for 20 mins and measured after 1 hr by DAPI staining-based immunofluorescence microscopic analysis. In kind it is cell-based. The method in brief:
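HEK293 cells stably expressing 5-LO and FLAP, on poly-L-lysine coverslips, pre-incubated 10 min with 10 µM compound or 0.1% DMSO, then stimulated with 2.5 µM A23187 for 20 min at 37 °C. After fixation and permeabilization, stained with anti-5-LO and anti-FLAP antibodies and fluorescent secondaries; imaged by immunofluorescence microscopy, 100 cells from three experiments.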

Data set [4] concerns the target T2, Polyunsaturated fatty acid lipoxygenase ALOX15 (Homo sapiens). Briefly: Modulation of 15-LO-mediated 17-HDHA level in human M2 macrophages derived from IL4-polarized human monocyte derived macrophages at 3 uM preincubated for 15 mins followed by Escherichia coli (O6:K2:H1) challenge for 90 mins by LC-MS/MS analysis. In short, it runs like this: as §1
For the next data set, the species on record is Homo sapiens. Briefly: Modulation of LO-mediated AT-PD1 level in human M2 macrophages derived from IL4-polarized human monocyte derived macrophages at 3 uM preincubated for 15 mins followed by Escherichia coli (O6:K2:H1) challenge for 90 mins by LC-MS/MS analysis. The method in brief:
as §1

In data set [5] the target is T2, Polyunsaturated fatty acid lipoxygenase ALOX15 (Homo sapiens). Briefly: Modulation of 15-LO-mediated 15-HEPE level in human M2 macrophages derived from IL4-polarized human monocyte derived macrophages at 3 uM preincubated for 15 mins followed by Escherichia coli (O6:K2:H1) challenge for 90 mins by LC-MS/MS analysis. In short, it runs like this: as §1
The target in data set [6] is T1, Polyunsaturated fatty acid 5-lipoxygenase (Homo sapiens). Briefly: Inhibition of 5-LO in human M1 macrophages derived from LPS/IFNgamma-polarized human monocyte derived macrophages assessed as effect on 5,6-diHETE level at 3 uM preincubated for 15 mins followed by Escherichia coli (O6:K2:H1) challenge for 90 mins by LC-MS/MS analysis. Also noted: scale not given: the % may be the effect or the level left. In short, it runs like this:
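Monocytes differentiated 6 days with GM-CSF (20 ng/ml) in RPMI/10% FCS, then polarized 48 h with LPS 100 ng/ml plus IFN-γ 20 ng/ml (M1). Cells (2 × 10^6) in PBS with 1 mM CaCl2 pre-incubated 15 min at 37 °C with 3 µM compound or 0.1% DMSO, then E. coli O6:K2:H1 (1:50) for 90 min. Methanol with deuterated standards added; SPE; UPLC-MS/MS; expressed as % of vehicle.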

For `O=C(O)c1ccc(N(Cc2cccc(OCc3ccccc3)c2)S(=O)(=O)c2ccc(-c3ccccc3)cc2)cc1`, the Ratio IC50 in data set [1] was 8. For the same compound, the Activity in data set [2] was 135%; with Neutrophil, “Non-Toxic”; in data set [4], 124%; in the data set listed under Homo sapiens it was 106%; in [5] it was 125%; in data set [6], 13%. This compound gave an IC50 on Prostaglandin E synthase of 700 nM. For the same compound, in data set [3], the inhibition entry is “inactive”.
